Source: PubChem
Sampled rows, rich in hits. Any-hit rate of the full collection: about 3%.
HTR1E agonist – agonists of human 5-HT1E serotonin receptor. P28566. CHO 5-HT1E Ga15 NFAT-bla reporter, FRET; 0% DMSO wells, 100% control agonist wells. activation, % at 6 µM. actives 0.69% (n = 65,000). AID 574;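 active = activation above a set limit, the screen-wide mean activation plus 3 SD, cut at about 8.5% in these data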;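 also: 100% = positive control agonist at 1 µM giving full maximal response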
S1P3 agonist – activates the human S1P3 receptor. S1P3 NFAT-BLA reporter cells, agonism, FRET ratio; relative to 1 µM S1P, basal subtracted. activation, % at 4.5 µM. actives 0.1% (n = 60,000);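 active = activation above the screen-wide mean plus 3 SD, cut at about 4.5% in these data, passing the limit was not always enough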
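material = human S1P3 NFAT-BLA reporter CHO cells | schedule = 4 h compound at 37 °C, 2 h substrate at RT | measured by = fluorescent BLA substrate, ex 405 nm, em 460/535 nm ratio | controls = 1 µM S1P reference | replication = primary once, confirmation triplicate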
HTR1E antagonist – 5-HT1E (human) receptor antagonism; inhibition, % at 6 µM; CHO 5-HT1E Ga15 NFAT-bla reporter, FRET, antagonist; AID 571; P28566; actives 0.99% (n = 65,000);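 active = inhibition above a set limit, the mean inhibition across every tested compound plus 3 SD, cut at about 29% in these data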;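 also: signal is the 460 over 535 nm emission ratio of beta-lactamase substrate; 0% = agonist plus DMSO wells and 100% = wells without agonist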
S1P1 ag pot – agonists and agonism potentiators of human S1P1 receptor | S1P1 CRE-bla cells, forskolin, beta-lactamase FRET, potentiator mode; S1P1 agonist co-added at EC20, 2 nM; 100% = saturating reference agonist, 0% = basal | actives 0.57% (n = 56,000) | activation, % at 9.5 µM;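 active = activation above a cutoff set at the mean activation of all tested compounds plus 3 SD, cut at about 54% in these data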;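 also: forskolin at 4 µM as EC80 and the EC20 agonist is SEW2871; 100% = SEW2871 at its EC100 plus forskolin at EC80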
Target sequence (P21453 whole entry, looked up): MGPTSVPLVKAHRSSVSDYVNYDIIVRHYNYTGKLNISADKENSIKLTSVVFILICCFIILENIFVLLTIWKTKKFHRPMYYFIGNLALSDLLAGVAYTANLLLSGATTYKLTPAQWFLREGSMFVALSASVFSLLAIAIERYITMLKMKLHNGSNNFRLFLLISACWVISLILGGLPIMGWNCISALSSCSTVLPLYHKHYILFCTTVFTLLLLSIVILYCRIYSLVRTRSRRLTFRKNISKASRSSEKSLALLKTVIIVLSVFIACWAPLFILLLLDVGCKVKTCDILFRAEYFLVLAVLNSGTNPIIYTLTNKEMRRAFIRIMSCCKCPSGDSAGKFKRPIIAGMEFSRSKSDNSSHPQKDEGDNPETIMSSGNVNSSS
5HT1a antag – antagonists of human 5-HT1a serotonin receptor | P08908 | CHO 5-HT1a Ga15 NFAT-bla reporter, antagonist mode | inhibition, % at 10 µM | actives 0.68% (n = 62,000);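 active = inhibition above the mean of all tested compounds plus 3 SD, cut at about 43% in these data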;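 also: receptor stimulated by 5-CT agonist at 100 nM near EC80; beta-lactamase reporter measured by ratiometric fluorescence of a cleavable substrate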
HTR1A agonist – 5-HT1a (human) receptor agonism. activation, % at 10 µM. CHO 5-HT1a Ga15 NFAT-bla reporter, FRET ratio; 0% basal, 100% maximal reference agonist. actives 0.56% (n = 65,000). AID 567;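 active = activation above the screen-wide mean activation plus 3 SD, cut at about 19% in these data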;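 also: 0% = DMSO wells and 100% = 5-CT at EC100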
* hit, by the source's call; . = no result shown.

SMILES	HTR1E agonist	S1P3 agonist	HTR1E antagonist	S1P1 ag pot	5HT1a antag	HTR1A agonist
COc1cc2c(O)c3c(c(-c4ccc5c(c4)OCO5)c2cc1OC)C(=O)OC3	-1	-1	34*	25	21	-1
CCCn1c(CNc2ccc(Br)cc2)nc2ccccc21	1	-1	2	54	19	-2
COC(=O)c1cc(C)sc1NC(=O)c1cccnc1	0	0	-8	-46	2	-1
Cc1ccc(NC(=O)CN(c2ccccc2F)S(C)(=O)=O)cc1	-1	-2	-6	.	12	-2
COc1ccccc1N1CCN(C(=O)CSc2ncccc2-c2nc3ccccc3[nH]2)CC1	22*	.	-2	.	14	5
N#CC1=C(N)Oc2n[nH]c(-c3ccccc3)c2C1c1cccc(OC(=O)N2CCOCC2)c1 (stereo not drawn)	11*	-1	14	-21	9	0
Cc1nnc2n1N=CC=C(c1ccccc1)S2	0	-1	30*	20	9	0
COc1ccc(C2=Nn3c(nnc3-c3ccc(OC)cc3)SC2)cc1	0	1	79*	10	43*	-1
CCN1CCN(c2ncnc3c2oc2nc(C(C)C)c4c(c23)CCC4)CC1	2	-1	-6	-32	-19	-1
Cc1cc(NC(=O)Cn2cc(C(F)(F)F)cc(Cl)c2=O)no1	2	0	-3	-8	8	1
CC(C)Cc1nc2oc3c(NCC4CCCO4)ncnc3c2c2c1CCC2 (stereo not drawn)	1	-1	14	-30	-18	1
CC(=O)Oc1ccc(CCC(C)OC(C)=O)cc1 (stereo not drawn)	1	-2	-6	-15	-9	0
O=C(CSc1nnc(COc2ccc3c(c2)CCCC3)o1)Nc1ccc(F)cc1	9.3*	-1	4	-8	0	-1
COC(=O)c1ccc(Oc2cc(C)nc(-n3nc(C)cc3C)n2)cc1	-1	0	90*	-15	65*	-3
Cc1cc(=O)oc2cc3c(cc12)OCCO3	0	0	-3	2	3	-1
CC(=O)NC(CCS(C)(=O)=O)C(=O)Nc1ccccc1Cl (stereo not drawn)	-1	1	-2	-28	-4	-5
C=C(C)CSc1nc(N)cc(=O)[nH]1	0	0	15	16	6	-2
CCOC(=O)CCSc1nnc(-c2cccnc2)n1-c1ccccc1OC	1	2	-1	3	-2	3
COc1cc(C)c(C(C)C)cc1S(=O)(=O)NCCCn1ccnc1	2	-1	1	5	-11	-1
CCN(Cc1ccccc1)S(=O)(=O)c1nc2nc(C)c(C)c(C)n2n1	0	0	-4	-30	-2	0
COC(=O)CCCCCc1ccc(C(C)=O)s1	1	-2	-6	-13	-3	-5
CCOC(=O)c1[nH]c(C)c(C(=O)N2CCc3ccccc32)c1C	-1	-1	77*	4	51*	-3
CCOC(=O)c1[nH]c2ccc(OC)cc2c1NC(=O)CN1CCN(c2ccccn2)CC1	0	4	-4	4	.	29*
COc1ccc(C2N(c3ccc(F)cc3)C(=O)C3CCCN32)cc1 (stereo not drawn)	0	-2	88*	-12	16	-6
O=C(CN1C(=O)CCC1=O)Nc1nc(-c2ccc(Cl)s2)cs1	0	0	2	14	15	-2
Cc1ccccc1Cn1ccc(NC(=O)c2cc3nc(-c4ccco4)cc(C(F)(F)F)n3n2)n1	2	0	-5	-35	-15	74*
CCCCC(c1nnnn1CC1CCCO1)N1CCN(c2nc3ccccc3s2)CC1 (stereo not drawn)	10*	-1	20	38	26	-2
CSc1ncccc1C(=O)OCC(=O)NC1CCS(=O)(=O)C1 (stereo not drawn)	-1	0	8	5	-2	21*
